Source: ChEMBL document CHEMBL5344432, “Identification of a Dual Autophagy and REV-ERB Inhibitor with in Vivo Anticancer Efficacy” (J Med Chem, 2024)

How the values were obtained:
[1] = test system: A-375; assay: Antitumor activity against human A-375 cells xenografted in NMRI-Foxn1nu mouse assessed as reduction in tumor weight at 30 mg/kg, ip administered as 3 days on and 2 days off schedule and measured after 15 days; assay type: functional; set-up: scale not given: the % may be the effect or the level left; details: time 15 day
In short: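 Female NMRI-Foxn1nu mice with subcutaneous A375 flank tumors, grouped by matched tumor volume. Dosing: 30 mg/kg ip or saline, 3 days daily then 2 days off. Tumors measured by digital caliper until day 15. Excised tumors then sized as (W × D × L)/2 and weighed. n = 8; Mann–Whitney two-tailed test for the excised endpoints.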

[2] = Cytotoxicity against HMECs; assay type: toxicity, cell-based, HMEC; details: human, HMEC cells
In short: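 BT-474 breast cancer cells and nontumorigenic HMECs treated 48 h with concentrations up to 30 μM. CC50 derived from concentration–response viability plots. Values >30 μM assigned when viability fell by less than 50% of vehicle at 30 μM. Mean ± SEM, n ≥ 3.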

Compound: Fc1ccc(C2(NCc3ccc(F)c(CC4CCNCC4)c3)CCCC2)cc1
- Activity [1]: 56%
- CC50 [2]: > 30 µM
